The list is not random: actives were taken first. Their share in the collection is about 2.1%.
SUMO1 PPI mod: modulators of human SUMO1-mediated protein-protein interactions | hit rate 0.33% among 360,000 | SUMO1 binding to a labelled peptide, TR-FRET, 1 h | inhibition, % at 20 µM | AID 602429; in the data active = inhibition above about 37%
Scp1 inh: blocks human Scp-1 phosphatase activity; hit rate 0.88% among 340,000; inhibition, % at 20 µM; AID 493091; Q9GZU7; Recombinant Scp1, phosphopeptide, malachite green phosphate absorbance;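 active = inhibition above about 50% at 20 µM, limit read from the data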;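 note: plate controls were DMSO wells with enzyme for no effect and wells lacking enzyme for full effect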
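Test system – truncated SCP-1 phosphatase (76-261aa) · Reagent – Phosphorylated 17-residue peptide substrate · Incubation – 45 min room-temperature reaction, 5 min colour, 30 min stabiliser · Detection – colorimetric phosphate reagent with accelerator and stabiliser, absorbance at 630 nm · Measure – % inhibition at 20 µM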
LMPTP block: LMPTP (human) inhibition; P24666; recombinant LMPTP-A, OMFP fluorogenic substrate, fluorescence intensity; inhibition, % at 20 µM; hit rate 0.22% among 360,000; AID 651560;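 active = compounds that cut the enzyme signal by at least half of the control window in the single-dose screen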;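 note: plate controls were DMSO wells with enzyme plus substrate for no effect and substrate without enzyme for full effect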
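Test system: LMPTP-A phosphatase enzyme; input: 0.625 nM LMPTP-A final; reagent: OMFP substrate, 400 µM final; compound dosing: 20 µM single dose, 3% DMSO; incubation: 50 min dark incubation at room temperature; measured by: endpoint fluorescence intensity from OMFP dephosphorylation; measure: % inhibition relative to no-enzyme and uninhibited control wells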
DNMT1 inh: inhibitors of human DNMT1 | AID 588458 | hit rate 0.83% among 360,000 | inhibition (reported as % activation of signal), % at 10 µM | DNMT1 molecular beacon, Hinp1I cleavage, fluorescence; in the data active = inhibition above about 50%
STEP inh: inhibitors of human striatal-enriched phosphatase STEP; recombinant STEP, OMFP fluorogenic substrate, fluorescence; inhibition, % at 20 µM; hit rate 0.25% among 360,000; AID 588621;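 active = inhibition at 20 µM, scaled per plate between control wells, above about 37%, limit read from the data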;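 note: 0% = DMSO with enzyme and substrate and 100% = substrate only without enzyme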
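Assay system: isolated STEP enzyme. Buffer or medium: pH 6.0 Bis-Tris with DTT and Tween 20. Also added: fluorogenic phosphatase substrate OMFP at 25 µM final. Dosing: 20 µM, 1% DMSO. Timing: 20 min reaction, room temperature, in the dark. Measured by: fluorescence intensity, excitation 480 nm, emission 540 nm. Evaluation: normalized % inhibition.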
GRK2 aptamer HTS: blocks RNA aptamer binding to human GRK2; P25098; bead flow cytometry, FAM-aptamer displacement from GRK2; inhibition of aptamer binding, % at 10 µM; hit rate 0.59% among 330,000; AID 488847;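 active = inhibition of aptamer binding above 40%, roughly 3 SD of noise, on plates passing a quality check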;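 note: median bead fluorescence of bound FAM aptamer so fluorescent compounds give negative values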
Target sequence (P25098 whole entry, looked up): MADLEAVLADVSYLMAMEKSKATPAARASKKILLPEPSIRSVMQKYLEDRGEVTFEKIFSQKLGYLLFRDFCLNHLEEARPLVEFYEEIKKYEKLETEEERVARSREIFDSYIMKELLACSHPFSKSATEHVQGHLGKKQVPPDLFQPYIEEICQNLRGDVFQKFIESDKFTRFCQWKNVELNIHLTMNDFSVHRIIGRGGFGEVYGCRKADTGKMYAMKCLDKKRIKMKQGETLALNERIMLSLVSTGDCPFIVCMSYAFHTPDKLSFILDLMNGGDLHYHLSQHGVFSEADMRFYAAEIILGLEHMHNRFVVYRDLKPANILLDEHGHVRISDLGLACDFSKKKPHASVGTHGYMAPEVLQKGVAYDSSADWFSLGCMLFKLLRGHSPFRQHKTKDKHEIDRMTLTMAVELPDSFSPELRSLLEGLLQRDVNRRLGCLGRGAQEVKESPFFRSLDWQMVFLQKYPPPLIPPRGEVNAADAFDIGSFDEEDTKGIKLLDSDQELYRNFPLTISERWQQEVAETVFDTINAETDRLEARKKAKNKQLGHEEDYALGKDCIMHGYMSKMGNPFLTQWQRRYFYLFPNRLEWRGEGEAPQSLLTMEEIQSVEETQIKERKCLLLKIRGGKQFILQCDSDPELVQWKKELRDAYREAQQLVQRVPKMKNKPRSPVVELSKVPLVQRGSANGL
GRK2 CP1: confirmation of human GRK2 inhibitors displacing RNA aptamer. shares compounds with GRK2 aptamer HTS. bead-bound GRK2, FAM-aptamer displacement, flow cytometry. aptamer displacement, % at 10 µM. hit rate 4% among 2,000;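 active = aptamer displacement above 40%, near three times the noise of non-fluorescent compounds, on plates passing quality checks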;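 note: negative values mostly reflect intrinsic compound fluorescence rather than true enhancement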
Aptamer quench: quenches fluorescent RNA aptamer, GRK2 hit artifact; shares compounds with GRK2 aptamer HTS; Fluorescent RNA aptamer beads, quenching, flow cytometry; hits give high values; fluorescence change (kMESF span), kMESF (no concentration beside the values); 110 tested, under 10 active; AID 504521;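 active = compounds whose bead fluorescence drops by more than 37 kMESF across the dose range, marking them as dye quenchers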
FAM quench CP1: counter-screen for GRK2 aptamer inhibitors: fluorescent aptamer quenchers. Carboxyfluorescein RNA aptamer on beads, flow cytometry quenching; hits give low values. shares compounds with GRK2 aptamer HTS. fluorescence response (% of DMSO), % at 10 µM. AID 504580. 2,000 tested, under 10 active;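 active = compounds that quench the bead-bound fluorescent RNA probe, cutting fluorescence to under half of the solvent control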;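 note: counterscreen run without GRK2 so only probe quenching by compound is measured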
GRK2 confirm 2: human GRK2 inhibition confirmation, cherry pick 2. bead-bound GRK2, FAM-aptamer displacement, flow cytometry. 360 tested, under 10 active. inhibition of aptamer binding, % at 10 µM. shares compounds with GRK2 aptamer HTS;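 active = inhibition of aptamer binding above 40%, about triple the noise seen with nonglowing compounds, on plates passing quality control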;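 note: negative values mostly come from compounds that fluoresce themselves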
FAM quench SP: aptamer fluorescence quenching in GRK2 counter-screen; shares compounds with GRK2 aptamer HTS; AID 588494; carboxyfluorescein RNA aptamer beads, flow cytometry quenching; hits give low values; fluorescence response vs DMSO, % at 10 µM; 360 tested, under 10 active;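 active = response vs DMSO under 50%, meaning signal dropped by over half, treated as fluorescence quencher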;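 note: labelled aptamer on streptavidin beads without GRK2 as a quench counter-screen; 100% = bead fluorescence of DMSO wells and lower means quenching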
Scp1 confirm: confirmation of human Scp-1 phosphatase inhibitors. shares compounds with Scp1 inh. recombinant SCP-1 catalytic domain, phosphate release, malachite green absorbance. inhibition, % at 20 µM. hit rate 61% among 2,500;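 note: plate controls were DMSO with enzyme for no effect and buffer wells lacking enzyme for full effect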
MG interference: colorimetric interference in Scp-1 counter-screen; 2,500 tested, under 10 active; shares compounds with Scp1 inh; apparent inhibition (interference), % at 20 µM; Colorimetric interference counterscreen, malachite green absorbance 630 nm;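 note: compounds added after enzyme reaction finished so only phosphate colour detection is probed; plate controls were DMSO wells with completed Scp-1 reaction for no effect and substrate wells lacking enzyme for full effect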
Scp-1 Tm shift: binds human Scp-1, shifting its melting temperature; shares compounds with Scp1 inh; Recombinant SCP1, Sypro Orange thermal shift Tm; thermal shift relative to vanadate control, % at 40 µM; hit rate 25% among 1,500; AID 540329;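 active = substances whose mean melting-temperature shift, as a percentage of the reference inhibitor's shift, reaches about 5.3%, limit read from the data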;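 note: 0% = Tm of DMSO wells and 100% = Tm with sodium orthovanadate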
Beacon interf DR: beacon fluorescence artifact, dose response counter-screen; shares compounds with DNMT1 inh; molecular beacon fluorescence, spectral interference counter-screen; IC50, µM; 200 tested, under 10 active; AID 602382; call rule not given here
DNMT1 confirm: DNMT1 inhibition confirmation, single concentration. AID 602385. inhibition, % at 10 µM. DNMT1 molecular beacon HinP1I cleavage, fluorescence. hit rate 8% among 2,300. shares compounds with DNMT1 inh;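 active = average inhibition of at least 30% in the single-concentration confirmation test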
DNMT1 interf: beacon fluorescence artifact counter-screen; shares compounds with DNMT1 inh; DNMT1 molecular beacon spectral interference counterscreen, fluorescence 485/520; activation (fluorescence interference), % at 10 µM; hit rate 1% among 2,300;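 active = activation of at least 30% at 10 µM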;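 note: DNMT1 catalytic domain with a HinP1I cleavage step and a FAM/dabcyl DNA beacon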
* = called active by the depositor; nt = not tested or not shown.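 Rule for the calls, unless noted: active = inhibition of at least 30% at 20 µM; inactive = the rest.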

SMILES | SUMO1 PPI mod | Scp1 inh | LMPTP block | DNMT1 inh | STEP inh | GRK2 aptamer HTS | GRK2 CP1 | FAM quench CP1 | DNMT1 confirm | DNMT1 interf | others
O=C(O)c1ccc(-n2cccc2/C=C2/SC(=O)N(CC(=O)N3CCCC3)C2=O)cc1 | 80.9* | 75.6* | 18.3 | 91.4* | 92.7* | 82.0* | 63.4* | 132.7 | 81.2* | -4.5 | Aptamer quench=15.9;Beacon interf DR=>99
N#CCc1ccc(-c2cccc3nccn23)cc1 | -18.6 | nt | 1.3 | 2.0 | -0.3 | nt | nt | nt | nt | nt
Cc1c(NS(=O)(=O)c2cccc(C(=O)NC(C)c3ccccc3)c2)c(=O)n(-c2ccccc2)n1C (centres undefined) | 5.1 | -9.7 | -1.4 | 4.9 | -1.4 | nt | 0.4 | 104.0 | nt | nt
O=C(O)c1cccc(-n2cccc2/C=N/O)c1 | -0.8 | 76.6* | 4.6 | 105.4* | 10.9 | 54.0* | 33.9 | 99.1 | 3.3 | 0.6 | GRK2 confirm 2=25.5;FAM quench SP=100.0;Scp1 confirm=64.8*;MG interference=-7.9;Scp-1 Tm shift=-13.2
CCCCCCCCN1C(=O)[C@H](CC(=O)NCCCOCCCC)C[C@@]2(C(=O)OC)CC(C)(C)CC=C12 | 0.2 | nt | 5.2 | nt | nt | nt | nt | nt | nt | nt
COc1cc(CNCc2cccs2)ccc1OCc1ccccc1 | 1.7 | -3.8 | 0.1 | 2.7 | 2.6 | 30.0 | -2.0 | 103.2 | nt | nt
CCCCn1c(NS(=O)(=O)c2ccc(C)cc2)c(S(=O)(=O)c2ccccc2)c2nc3ccccc3nc21 | 50.1* | -16.6 | 25.2 | 54.9* | 3.0 | 0.0 | -5.1 | 97.4 | 1.6 | -5.7
CC(=O)OC1(C)C=Cc2ccccc2C1=NS(=O)(=O)c1ccccc1 (centres undefined) | -10.9 | nt | -2.1 | -20.3 | -1.7 | nt | nt | nt | nt | nt

Screens: PubChem, several laboratories
